High-throughput results as filed in PubChem BioAssay.
Thrombin inh = thrombin (human) inhibition; P00734; alpha-thrombin, Boc-VPR-AMC fluorogenic substrate cleavage; inhibition, % at 5 µM; hit rate 0.26% among 220,000; AID 1046;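 active = inhibition at or above 40%; inactive = inhibition below 40%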;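 also: 0% = enzyme with no compound and 100% = wells without enzyme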
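System: human alpha-thrombin protein; Compound dosing: one concentration per compound, 5 µM, with 0.2% DMSO; Timing: reaction at room temperature; Technique: AMC fluorescence, 355/460 nm; Controls: enzyme without compound as high, wells lacking enzyme as low.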
hK5 inh = inhibitors of human kallikrein 5 | Q9Y337 | recombinant hK5, fluorogenic AMC substrate cleavage | inhibition, % at 5 µM | hit rate 0.59% among 210,000 | AID 873;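 active = inhibition of 40% or more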;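 also: 0% = enzyme controls without compound and 100% = no-enzyme blanks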
Target sequence (Q9Y337 67-293 limits assumed): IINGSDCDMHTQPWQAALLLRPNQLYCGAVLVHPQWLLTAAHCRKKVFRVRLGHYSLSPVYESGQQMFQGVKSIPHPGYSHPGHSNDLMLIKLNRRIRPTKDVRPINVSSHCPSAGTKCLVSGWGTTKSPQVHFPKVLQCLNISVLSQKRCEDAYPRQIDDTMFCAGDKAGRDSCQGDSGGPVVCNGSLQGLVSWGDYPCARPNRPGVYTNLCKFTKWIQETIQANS
Calpain2 inh = inhibitors of pig calpain II; purified calpain II, fluorogenic peptide substrate, 30 min; inhibition, % at 16 µM; hit rate 0.37% among 220,000; AID 1236;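 active = inhibition above about 50%, limit read from the data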
FXIa inh = blocks human coagulation factor XIa protease activity | P03951 | purified FXIa, Boc-Glu-Ala-Arg-AMC fluorogenic substrate | inhibition, % at 5 µM | hit rate 0.14% among 220,000;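 active = inhibition of at least 40%; inactive = inhibition below 40%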;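 also: fluorescence of freed AMC excited at 355 nm; 0% = enzyme without compound and 100% = no enzyme blank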
FXIIa inh 1536 = inhibitors of human coagulation factor XIIa; P00748; purified FXIIa, Boc-QGR-AMC fluorogenic substrate, 2 h; inhibition, % at 5 µM; hit rate 0.3% among 220,000; AID 800; in the data active = inhibition above about 40%;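 also: 0% = enzyme with no compound and 100% = blank without enzyme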
Furin inh = blocks human furin protease activity; inhibition, % at 20 µM or 30 µM; hit rate 0.061% among 220,000; AID 463115; P09958; purified furin, fluorogenic substrate cleavage; in the data active = inhibition above about 25%
* marks the source's active call; other numbers are inactive results; · = no result shown. An excerpt weighted towards active compounds, which were near 1.4% of everything screened.

SMILES | Thrombin inh | hK5 inh | Calpain2 inh | FXIa inh | FXIIa inh 1536 | Furin inh
Cc1c(C#N)c(O)n(C)c(=O)c1N=Nc1ccc(S(N)(=O)=O)cc1 | 57* | 25 | 8 | 25 | 29 | -1
CCCCCCSc1nnc(-c2cnn(-c3ccccc3)c2-n2cccc2)n1C | 0 | -6 | 56* | -5 | 4 | 14
NC(=O)C1(N2CCCCC2)CCN(C(=O)CSc2nc3ccccc3s2)CC1 | 26 | 59* | 22 | 9 | 11 | -18
O=C(N/N=C(\CC(=O)c1cccs1)C(F)(F)F)c1ccncc1 | 8 | 61* | 19 | 37 | 24 | -8
COc1ccc(C(=O)N=c2sc3c(C)ccc(OC)c3n2C)cc1OC | -1 | 1 | -245 | 0 | 4 | -34
O=C(O)c1ccccc1SCC(=O)N1CCCCC1 | 2 | 0 | 16 | 5 | 8 | -21
O=C(NCCc1nc2ccccc2[nH]1)c1ccco1 | 20 | 52* | 6 | 20 | 14 | -18
Cn1cccc1Cc1nnc(SCC(=O)N2CCOCC2)n1CCc1ccccc1 | -1 | -6 | 4 | 3 | 15 | -24
Cc1ccc2nc(C)c(C(=O)O)cc2c1 | -12 | -6 | -8 | -3 | -6 | -25
Cc1ccc(CN2CC(C(=O)O)CC2=O)cc1 (centres undefined) | 5 | -28 | -10 | -1 | 4 | -17
Cc1sc(NC(=O)CN(C)C2CCCCC2)nc1-c1ccc2c(c1)CCN2S(=O)(=O)c1ccccc1 | 21 | 43* | -202 | 5 | 14 | -14
COc1cc(NC(=O)c2nccnc2C(=O)O)cc(OC)c1 | 16 | 122* | 11 | 4 | 2 | -10
O=C1CN(CC(=O)N2CCCCC2)c2ccccc2O1 | -1 | -24 | 9 | -4 | 6 | -10
O=C(c1cc(-c2ccccc2)nc2ccccc12)N1CCc2ccccc2C1 | -3 | -5 | 17 | 1 | 8 | -9
O=C(NCCCn1ccnc1)c1ccccc1NS(=O)(=O)c1ccc(F)c(F)c1 | 17 | 86* | 1 | 4 | -5 | -12
COc1ccc(C(CNC(=O)c2ccc(-n3cnnn3)cc2)N2CCOCC2)cc1 (centres undefined) | 4 | -6 | -22 | 3 | 6 | -18
S=C(NCc1ccccn1)Nc1ccc(Br)cc1Cl | -1 | -11 | -13 | -5 | 4 | -4
CCCCC1CC(/C(C)=N/NC(N)=O)OC1=O (centres undefined) | 1 | -10 | 0 | 2 | 19 | -4
COc1ccc(OC)c(S(=O)(=O)N2CCCC(C)C2)c1 (centres undefined) | -4 | -4 | 17 | 49* | 33 | -13
COC(=O)c1[nH]c2cc(C)ccc2c1NC(=O)CN1CCc2cc(OC)c(OC)cc2C1 | 4 | 97* | -61 | -8 | -1 | -17
S=c1nc(-c2sccc2OCc2ccc(Cl)cc2Cl)[nH][nH]1 | -10 | -11 | 93* | 7 | 8 | 0
CCOC(=O)c1[nH]c(C)c(/C(O)=C2\C(=O)C(=O)N(CCCN3CCOCC3)C2c2cccs2)c1C (centres undefined) | -4 | 1 | 11 | 9 | 2 | -19
Cc1nc(SCC(=O)NC(=O)NC(C)C)nc(C)c1C | 35 | 50* | 15 | 23 | 31 | -7
COc1ccc(-n2c(=S)[nH]c3cc(C(=O)Nc4cccc(C)c4)ccc3c2=O)cc1 | -11 | -34 | 17 | -5 | -2 | -11
Cc1c(O)ccc(/C=N/Nc2nc(-c3cccnc3)nc3ccccc23)c1O | 1 | 3 | -21 | 0 | 5 | -20
SMILES | Thrombin inh | hK5 inh | Calpain2 inh | FXIa inh | FXIIa inh 1536 | Furin inh
O=C1c2cccc3cccc(c23)C(=O)N1CCCN1CCN(c2ccc(F)cc2)CC1 | · | 4 | 54* | 8 | 11 | -1
COc1cccc(CNC(=O)CNC(=S)N(Cc2ccccc2)Cc2ccccc2F)c1 | 3 | -11 | 54* | 1 | 5 | -2
CCOC(=O)c1c(C)[nH]c(C)c1C=O | -9 | -1 | -24 | -7 | 2 | -10
Cn1c(CN2CCCCC2)nc2cc(NS(=O)(=O)c3ccc(Cl)cc3)ccc21 | 76* | 3 | 31 | 5 | 17 | -16
CCN1CCN(C(=O)c2cnn3c(C(F)F)cc(-c4ccc(C)cc4)nc23)CC1 | -5 | 8 | -250 | -6 | -3 | -9
N#Cc1c2n(c3c(=O)n(Cc4ccccc4)cnc13)CCCC2 | 9 | -21 | 23 | 15 | 44* | -5
Cc1cccn2c(=O)c(C=NCc3ccco3)c(Nc3ccc(SC(F)F)cc3)nc12 | 3 | -7 | -3 | -5 | 0 | -5
Cn1c(NC(=O)/C=C/c2c(F)cccc2Cl)cc(=O)n(C)c1=O | -12 | -12 | -35 | -3 | 5 | -30
CN(CCCn1c(=S)[nH]c2ncccc2c1=O)Cc1ccccc1 | -1 | -1 | -7 | -4 | 12 | -21
O=C(Nc1nccs1)c1cc(S(=O)(=O)N2CCCCC2)ccc1Cl | 2 | 5 | -21 | 5 | 9 | -10
CCCCCC(=O)Nc1ccc2ccccc2c1 | 27 | 124* | 23 | 17 | 22 | -8
O=C(O)c1ccc(F)c(S(=O)(=O)Nc2ccccc2Cl)c1 | 18 | 86* | 13 | 2 | 0 | -17
CCn1c(N2CCN(S(=O)(=O)c3ccc(Cl)cc3)CC2)nc2ccccc21 | -5 | -8 | 28 | -7 | 1 | -2
CC1CCN(c2c([N+](=O)[O-])c(=O)n(-c3ccccc3)c3ccccc23)CC1 | -3 | 0 | -5 | -13 | 14 | -12
c1ccc2c(c1)C(=Nn1cnnc1)c1ccccc1-2 | -11 | 1 | 2 | -9 | -20 | 26*
COc1ccc(NC(=O)C2CCCN2S(=O)(=O)c2ccc(C)cc2)cc1 (centres undefined) | -1 | -10 | -46 | 2 | 15 | -22
CCN(CC)C(=O)Cn1cc(C(=O)C(=O)NCc2cccs2)c2ccccc21 | 0 | 4 | -15 | 0 | 11 | -29
CCN(CC)c1ccc(NC(=O)C(C)C)cc1 | -5 | -2 | 23 | -14 | -6 | -10
CC(C)Cn1c(N)c(C(=O)COC(=O)c2ccc(F)cc2)c(=O)n(C)c1=O | -15 | -10 | 53* | -11 | 5 | -19
Clc1ccccc1Cn1nnc2c(NCCN3CCOCC3)ncnc21 | 26 | 23 | 5 | 47* | 11 | -18
Cc1cc(C(C)(C)C)oc1C(=O)N(CC(=O)NC1CCCC1)Cc1ccccc1Cl | -5 | -19 | 50* | -3 | 13 | -24
CCn1c(=S)[nH]c2scc(-c3cccs3)c2c1=O | 10 | 9 | 27 | 3 | 12 | -17
CN(C)C(=O)c1cn(N(C)c2ncc(C(F)(F)F)cc2Cl)c(=O)c2ccccc12 | 2 | 1 | -11 | 5 | 19 | -30
